Data reported in ChEMBL document CHEMBL1128415 (J Med Chem, 1995).
Several values for one entry are separate records, joined by “and”; a condition that tells them apart may be missing. Equal values may be shown once.

How the values were obtained:
[1] = molecular target: T1, Angiotensin II receptor (AT-1) type-1 (Rattus norvegicus) (UniProt P29089+P25095); assay: Inhibition of pressor response induced by infusion of angiotensin II in rats, administered perorally; assay type: functional
Outline: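 Sprague-Dawley rats (n = 18-28) dosed by gastric tube in groups; vehicle water or water with 2 equiv NaOH; controls given water. At 50 min rats anaesthetised, pithed, ventilated, with carotid and jugular catheters. At 1 h post-dose AII 0.75 μg/kg iv given.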

[2] = molecular target: T2, Angiotensin II receptor (AT-1) type-1 (Rattus norvegicus, UniProt P29089+P25095); assay: Specific binding inhibition of [125I]AII to Angiotensin II receptor, type 1 in rat liver membrane; assay type: cell membranes
T2 sequence (P29089 whole entry): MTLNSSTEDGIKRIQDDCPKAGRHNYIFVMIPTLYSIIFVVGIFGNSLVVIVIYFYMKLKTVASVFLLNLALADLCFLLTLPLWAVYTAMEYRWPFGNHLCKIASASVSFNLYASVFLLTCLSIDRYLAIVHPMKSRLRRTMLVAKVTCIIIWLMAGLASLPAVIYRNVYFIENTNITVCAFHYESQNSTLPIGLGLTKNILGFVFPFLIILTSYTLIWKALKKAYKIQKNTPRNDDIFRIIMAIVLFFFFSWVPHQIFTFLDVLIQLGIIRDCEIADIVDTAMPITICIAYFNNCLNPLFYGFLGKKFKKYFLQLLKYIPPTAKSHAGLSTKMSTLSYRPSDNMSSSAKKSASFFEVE
T2 sequence (P25095 whole entry): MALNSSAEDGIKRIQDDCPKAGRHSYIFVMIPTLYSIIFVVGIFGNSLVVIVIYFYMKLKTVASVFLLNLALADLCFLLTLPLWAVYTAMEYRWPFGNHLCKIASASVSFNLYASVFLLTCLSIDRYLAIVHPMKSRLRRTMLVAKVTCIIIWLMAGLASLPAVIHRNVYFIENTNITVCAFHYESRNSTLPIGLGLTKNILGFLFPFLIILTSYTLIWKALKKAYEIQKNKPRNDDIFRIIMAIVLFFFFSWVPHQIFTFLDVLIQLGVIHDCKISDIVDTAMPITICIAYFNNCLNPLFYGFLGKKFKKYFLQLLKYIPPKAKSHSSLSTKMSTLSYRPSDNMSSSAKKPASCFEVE

[3] = molecular target: T1, Angiotensin II receptor (AT-1) type-1 (Rattus norvegicus); assay: Inhibition of pressor response induced by infusion of AII in rats when dose is administered intravenously; assay type: functional
Outline: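 Normotensive Sprague-Dawley pithed rats (n = 4), BP recorded by carotid catheter. AII 0.75 μg/kg injected via jugular vein; three control responses taken. Each later AII challenge followed, by 5 min, an iv injection of antagonist at increasing doses, in water or water with 2 equiv NaOH.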

[4] = test system: Rattus norvegicus; assay: Effective dose to inhibit AII-induced pressor response in pithed rats, was determined in vivo after intraduodenal administration; settings: read-out: ID50 (the source's name)

CCCCc1nc(SC)c(C(=O)OCC)n1Cc1ccc(-c2ccccc2S(=O)(=O)NC(=O)NCCC)cc1
ID50 [1]: 1.13 mg/kg | IC50 [2]: 0.4 nM | ID50 [3]: 0.08 mg/kg

CCCCc1nc(SC)c(C(=O)O)n1Cc1ccc(-c2ccccc2S(=O)(=O)NS(=O)(=O)CC)cc1
ED50 [4]: > 1 mg/kg | IC50 [2]: 1.1 nM

CCCCc1nc(SC)c(C(=O)O)n1Cc1ccc(-c2ccccc2S(=O)(=O)NC(=O)NCc2cccnc2)cc1
IC50 [2]: 0.9 nM

CCCCOC(=O)NS(=O)(=O)c1ccccc1-c1ccc(Cn2c(CCCC)nc(SC)c2C(=O)O)cc1
ID50 [1]: 0.6 mg/kg | IC50 [2]: 0.1 nM | ID50 [3]: 0.1 mg/kg

CCCCc1nc(SC)c(C(=O)OC(C)(C)C)n1Cc1ccc(-c2ccccc2S(=O)(=O)NC(=O)NCCC)cc1
IC50 [2]: 0.6 nM | ID50 [3]: 0.1 mg/kg

CCCCc1nc(SC)c(C(=O)O)n1Cc1ccc(-c2ccccc2S(=O)(=O)NC(=O)NCC)cc1
ID50 [1]: 1.12 mg/kg | ID50 [3]: 0.17 mg/kg

CCCCc1nc(SC)c(C(=O)O)n1Cc1ccc(-c2ccccc2S(=O)(=O)NC(=O)c2ccccc2)cc1
IC50 [2]: 0.09 nM | ID50 [3]: 0.4 mg/kg

CCCCc1nc(SC)c(C(=O)OCc2ccccc2)n1Cc1ccc(-c2ccccc2S(=O)(=O)NC(=O)NCCC)cc1
ID50 [1]: 1.73 mg/kg | IC50 [2]: 0.1 nM | ID50 [3]: 0.2 mg/kg

CCCCc1nc(SCCCCO)c(C(=O)O)n1Cc1ccc(-c2ccccc2S(=O)(=O)NC(=O)NCCC)cc1
ID50 [1]: 9.81 mg/kg | IC50 [2]: 0.4 nM | ID50 [3]: 0.12 mg/kg

CCCCc1nc(SC)c(C(=O)NC(C(=O)O)C(C)CC)n1Cc1ccc(-c2ccccc2S(=O)(=O)NC(=O)NCCC)cc1 (stereo not given)
ID50 [1]: 2.11 mg/kg | IC50 [2]: 0.3 nM | ID50 [3]: 0.37 mg/kg

CCCCc1nc(SC)cn1Cc1ccc(-c2ccccc2S(=O)(=O)NC(=O)NCCC)cc1
ID50 [1]: > 10 mg/kg | IC50 [2]: 2.6 nM | ID50 [3]: 0.7 mg/kg

CCCCc1nc(SCCCO)c(C(=O)O)n1Cc1ccc(-c2ccccc2S(=O)(=O)NC(=O)NCCC)cc1
ID50 [1]: 5.74 mg/kg | IC50 [2]: 0.2 nM | ID50 [3]: 0.11 mg/kg

CCCCc1nc(SC)c(C(=O)O)n1Cc1ccc(-c2ccccc2S(=O)(=O)NS(=O)(=O)C(F)(F)F)cc1
IC50 [2]: 0.8 nM | ID50 [3]: 1.45 mg/kg

CCCCc1nc(SC)c(CO)n1Cc1ccc(-c2ccccc2S(=O)(=O)NC(=O)NCCC)cc1
ID50 [1]: > 10 mg/kg | IC50 [2]: 4.5 nM | ID50 [3]: 0.21 mg/kg

CCCCc1nc(Sc2cccs2)c(C(=O)O)n1Cc1ccc(-c2ccccc2S(=O)(=O)NC(=O)NCCC)cc1
IC50 [2]: 0.2 nM | ID50 [3]: 2.01 mg/kg

CCCCc1nc(SC)c(C(=O)O)n1Cc1ccc(-c2ccccc2S(N)(=O)=O)cc1
ID50 [1]: > 30 mg/kg | IC50 [2]: 36 nM | ID50 [3]: 5.6 mg/kg

CCCCNC(=O)NS(=O)(=O)c1ccccc1-c1ccc(Cn2c(CCCC)nc(SC)c2C(=O)O)cc1
ID50 [1]: 0.21 mg/kg | ID50 [3]: 0.09 mg/kg

CCCCc1nc(SC)c(C(=O)NS(=O)(=O)c2ccccc2)n1Cc1ccc(-c2ccccc2S(=O)(=O)NC(=O)NCCC)cc1
IC50 [2]: 0.8 nM | ID50 [3]: 1.15 mg/kg

CCCCc1nc(SC)c(C(=O)O)n1Cc1ccc(-c2ccccc2S(=O)(=O)NC(=O)OCC)cc1
ID50 [1]: 0.38 mg/kg | IC50 [2]: 0.9 nM | ID50 [3]: 0.07 mg/kg

CCCCc1nc(SCSC)c(C(=O)O)n1Cc1ccc(-c2ccccc2S(=O)(=O)NC(=O)NCCC)cc1
ID50 [1]: 2.75 mg/kg | IC50 [2]: 0.2 nM

CCCNC(=O)NS(=O)(=O)c1ccccc1-c1ccc(Cn2c(C)nc(SC)c2C(=O)O)cc1
IC50 [2]: 15 nM

CCCCc1nc(SC)c(C(=O)OCC)n1Cc1ccc(-c2ccccc2S(=O)(=O)N(C)C(=O)NCCC)cc1
IC50 [2]: 78 nM

CCCCc1nc([S+](C)[O-])c(C(=O)O)n1Cc1ccc(-c2ccccc2S(=O)(=O)NC(=O)NCCC)cc1 (stereo not given)
ID50 [1]: > 10 mg/kg | IC50 [2]: 3.1 nM | ID50 [3]: 0.14 mg/kg

CCCCc1nc(SC(F)F)c(C(=O)O)n1Cc1ccc(-c2ccccc2S(=O)(=O)NC(=O)NCCC)cc1
ID50 [1]: 0.73 mg/kg | IC50 [2]: 0.5 nM | ID50 [3]: 0.07 mg/kg

C=CCNC(=O)NS(=O)(=O)c1ccccc1-c1ccc(Cn2c(CCCC)nc(SC)c2C(=O)O)cc1
ID50 [1]: 0.57 mg/kg | IC50 [2]: 1.1 nM | ID50 [3]: 0.11 mg/kg

CCCCc1nc(SC)c(C(=O)O)n1Cc1ccc(-c2ccccc2C(=O)NC(=O)NCCC)cc1
IC50 [2]: 114 nM

CCCCc1nc(Cl)c(C(=O)O)n1Cc1ccc(-c2ccccc2S(=O)(=O)NC(=O)NCCC)cc1
ID50 [1]: 3.1 mg/kg | IC50 [2]: 1 nM | ID50 [3]: 0.16 mg/kg

CCCCc1nc(SC)c(C(N)=O)n1Cc1ccc(-c2ccccc2S(=O)(=O)NC(=O)NCCC)cc1
ID50 [1]: 2.83 mg/kg | IC50 [2]: 1 nM | ID50 [3]: 0.06 mg/kg

CCCNC(=O)NS(=O)(=O)c1ccccc1-c1ccc(Cn2c(C3CC3)nc(SC)c2C(=O)O)cc1
IC50 [2]: 7.7 nM

CCCCc1nc(SC)c(C(=O)NCC(=O)O)n1Cc1ccc(-c2ccccc2S(=O)(=O)NC(=O)NCCC)cc1
ID50 [1]: 3.55 mg/kg | IC50 [2]: 1.5 nM | ID50 [3]: 0.06 mg/kg

CCCCc1nc(SC)c(C(=O)O)n1Cc1ccc(-c2ccccc2S(=O)(=O)NC(=O)OC)cc1
ID50 [1]: 1.54 mg/kg | IC50 [2]: 0.9 nM | ID50 [3]: 0.1 mg/kg

CCCCc1nc(SC)c(C(=O)O)n1Cc1ccc(-c2ccccc2S(=O)(=O)NC(=O)NC)cc1
ID50 [1]: 4.94 mg/kg | ID50 [3]: 0.27 mg/kg

CCCCc1nc(C(=O)O)c(SC)n1Cc1ccc(-c2ccccc2S(=O)(=O)NC(=O)NCCC)cc1
IC50 [2]: 103 nM

CCCCc1nc(SC)c(C(=O)O)n1Cc1ccc(-c2ccccc2S(=O)(=O)NC(=O)OCC=C(C)C)cc1
IC50 [2]: 1.8 nM

CCCCc1nc(SC)c(C(=O)NCC(=O)OC)n1Cc1ccc(-c2ccccc2S(=O)(=O)NC(=O)NCCC)cc1
ID50 [1]: 2.4 mg/kg | IC50 [2]: 0.8 nM | ID50 [3]: 0.05 mg/kg

CCCCc1nc(SC)c(C(=O)O)n1Cc1ccc(-c2ccccc2S(=O)(=O)NC(=O)NCCC)cc1
ID50 [1]: 0.7 mg/kg and 0.4 mg/kg | IC50 [2]: 0.3 nM | ID50 [3]: 0.11 mg/kg and 0.13 mg/kg

CCCCc1nc(SC)c(C(=O)NC)n1Cc1ccc(-c2ccccc2S(=O)(=O)NC(=O)NCCC)cc1
ID50 [1]: 4.86 mg/kg | IC50 [2]: 2.1 nM | ID50 [3]: 0.02 mg/kg

CCCCc1nc(S(C)(=O)=O)c(C(=O)O)n1Cc1ccc(-c2ccccc2S(=O)(=O)NC(=O)NCCC)cc1
ID50 [1]: > 10 mg/kg | IC50 [2]: 3.2 nM | ID50 [3]: 0.06 mg/kg

CCCNC(=O)NS(=O)(=O)c1ccccc1-c1ccc(Cn2c(CCC)nc(SC)c2C(=O)O)cc1
IC50 [2]: 0.2 nM

CCCCc1nc(SC)c(C(=O)NC(C)=O)n1Cc1ccc(-c2ccccc2S(=O)(=O)NC(=O)NCCC)cc1
ID50 [1]: 3.01 mg/kg | IC50 [2]: 1.7 nM | ID50 [3]: 0.09 mg/kg

CCCCc1nc(SC)c(C(=O)O)n1Cc1ccc(-c2ccccc2S(=O)(=O)NC(=O)Cc2ccccc2)cc1
ID50 [1]: 1.75 mg/kg | IC50 [2]: 0.08 nM | ID50 [3]: 0.44 mg/kg

CCCCc1nc(SCCCCOC(C)=O)c(C(=O)O)n1Cc1ccc(-c2ccccc2S(=O)(=O)NC(=O)NCCC)cc1
ID50 [1]: > 10 mg/kg | IC50 [2]: 0.3 nM | ID50 [3]: 0.6 mg/kg

CCCCc1nc(SC(F)(F)F)c(C(=O)O)n1Cc1ccc(-c2ccccc2S(=O)(=O)NC(=O)NCCC)cc1
ID50 [1]: 1.28 mg/kg | IC50 [2]: 0.8 nM | ID50 [3]: 0.11 mg/kg

CCCCc1nc(Sc2ccccc2)c(C(=O)O)n1Cc1ccc(-c2ccccc2S(=O)(=O)NC(=O)NCCC)cc1
ID50 [1]: > 10 mg/kg | IC50 [2]: 0.3 nM | ID50 [3]: 0.67 mg/kg

CCCCc1nc(SCC(F)(F)F)c(C(=O)O)n1Cc1ccc(-c2ccccc2S(=O)(=O)NC(=O)NCCC)cc1
ID50 [1]: 2.28 mg/kg | IC50 [2]: 0.6 nM | ID50 [3]: 0.8 mg/kg

CCCNC(=O)NS(=O)(=O)c1ccccc1-c1ccc(Cn2c(CC)nc(SC)c2C(=O)O)cc1
IC50 [2]: 1.3 nM

CCCCc1nc(SC)c(C(=O)O)n1Cc1ccc(-c2ccccc2S(=O)(=O)/N=C(/S)NCCC)cc1
IC50 [2]: 2.1 nM | ID50 [3]: 1.15 mg/kg

CCCCc1nc(SC)c(C(=O)O)n1Cc1ccc(-c2ccccc2S(=O)(=O)NC(C)=O)cc1
ID50 [1]: 2.02 mg/kg | IC50 [2]: 1 nM | ID50 [3]: 0.13 mg/kg

CCCCc1nc(SC)c(C(=O)O)n1Cc1ccc(-c2ccccc2S(=O)(=O)NC(=O)CCC)cc1
ID50 [1]: 0.95 mg/kg | IC50 [2]: 0.2 nM | ID50 [3]: 0.06 mg/kg

CCCCc1nc(SC)c(C(=O)O)n1Cc1ccc(-c2ccccc2S(=O)(=O)NC(=O)N(CC)CC)cc1
IC50 [2]: 4.7 nM

CCCCc1nc(SCC(F)(F)C(F)(F)CO)c(C(=O)O)n1Cc1ccc(-c2ccccc2S(=O)(=O)NC(=O)NCCC)cc1
ID50 [1]: 5.3 mg/kg | IC50 [2]: 0.3 nM | ID50 [3]: 0.83 mg/kg

CCCCc1nc(SC)c(C(=O)O)n1Cc1ccc(-c2ccccc2S(=O)(=O)NC(=O)OCC(C)C)cc1
ID50 [1]: 0.43 mg/kg | IC50 [2]: 0.2 nM | ID50 [3]: 0.15 mg/kg
